Data: ChEMBL document CHEMBL1926554, “Diarylheptanoids from the seeds of Alpinia katsumadai as heat shock factor 1 inducers” (J Nat Prod, 2011)
The source made the active and inactive calls. No cut-off for these calls is given here.

Experiments:
NCI-H460 [1] = experiment: Induction of HSP70 expression in human NCI-H460 cells at 1 uM after 24 hrs by Western blotting relative to control; type: functional
Procedure, shortened: (§1)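 NCI-H460 (human non-small-cell lung cancer) cells treated 24 h. Lysates run on SDS-PAGE, transferred to nitrocellulose, probed with antibodies to HSF1, HSP27 and HSP70, detected by ECL. Band signals normalized to β-actin and compared with untreated cells. Mean ± SD of three independent experiments done in triplicate, p < 0.05 versus untreated.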

NCI-H460 [2] = experiment: Induction of HSP27 expression in human NCI-H460 cells at 1 uM after 24 hrs by Western blotting relative to control; type: functional; procedure, shortened: as §1
NCI-H460 [3] = experiment: Induction of HSF1 expression in human NCI-H460 cells at 1 uM after 24 hrs by Western blotting relative to control; type: functional; procedure, shortened: as §1
NCI-H460 [4] = experiment: Cytotoxicity against human NCI-H460 cells after overnight incubation by MTT assay; type: cell-based
Procedure, shortened: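 Human non-small-cell lung cancer NCI-H460 cells. Cytotoxicity read by MTT assay. IC50 taken as the concentration (μM) giving 50% inhibition of cell growth.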

Structure (SMILES) | Activity (NCI-H460 [1]) | Activity (NCI-H460 [2]) | Activity (NCI-H460 [3]) | IC50 (NCI-H460 [4]) [µM] | fold change (FC) (NCI-H460 [1]) | fold change (FC) (NCI-H460 [2]) | fold change (FC) (NCI-H460 [3])
O=C(/C=C/c1ccc(O)cc1)C[C@H](O)CCc1ccccc1 | inactive | inactive | inactive | – | – | – | –
Oc1ccc(CC[C@H](O)C[C@H](O)/C=C/c2ccccc2)cc1 | inactive | inactive | inactive | – | – | – | –
COc1cc(O)c(C(/C=C/CC(O)CCc2ccccc2)c2ccc(O)cc2)c(O)c1C(=O)/C=C/c1ccc(O)cc1 (mixture of isomers) | – | – | – | 45.7 | 1.229 | 1.27 | 1.316
COc1cc(O)c(C(/C=C/CC(O)CCc2ccc(O)cc2)c2ccc(O)cc2)c(O)c1C(=O)/C=C/c1ccccc1 (mixture of isomers) | – | – | – | 47.4 | 1.373 | 1.403 | 1.438
COc1cc(O)c(C(/C=C/CC(O)CCc2ccccc2)c2ccc(O)cc2)c(O)c1C(=O)/C=C/c1ccccc1 (mixture of isomers) | – | – | – | 39.8 | 1.313 | 1.25 | 1.19
CC1=C(O)C(=O)C=C2C1=CC=C1[C@@]2(C)CC[C@@]2(C)[C@@H]3C[C@](C)(C(=O)O)CC[C@]3(C)CC[C@]12C [CELASTROL] | – | – | – | 12.3 | 1.371 | 1.216 | 1.066
CC(=O)O[C@H]1C(=O)[C@@]2(C)[C@H]([C@H](OC(=O)c3ccccc3)[C@]3(O)C[C@H](OC(=O)[C@H](O)[C@@H](NC(=O)c4ccccc4)c4ccccc4)C(C)=C1C3(C)C)[C@]1(OC(C)=O)CO[C@@H]1C[C@@H]2O [PACLITAXEL] | – | – | – | 8 | – | – | –
